Seven compounds from ChEMBL document CHEMBL4680311, “Synthesis, characterization, in vitro SAR study, and preliminary in vivo toxicity evaluation of naphthylmethyl substituted bis-imidazolium salts” (Bioorg Med Chem, 2021) can be followed below.

SMILES strings stand for the structures. Bounds are passed on as bounds.

The subject of one assay is HOP-62. As to the kind of experiment: Antiproliferative activity against human HOP-62 cells assessed as cell growth at 10 uM incubated for 48 hrs by sulforhodamine B assay relative to control. The class given is functional. The settings on record: read-out: Activity. An outline of the steps: (§1)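 NCI DTP NCI-60 one-dose screen on the NSCLC panel. Cells were seeded at densities set by doubling rate and incubated 24 h. They were then exposed to a single 10 μM dose for 48 h. Each value is a growth percentage relative to the initial cell population: positive means net growth, negative means net cell kill.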

Another assay concerns NCI-H1975. As to the kind of experiment: Cytotoxicity against human NCI-H1975 cells assessed as cell growth inhibition measured after 72 hrs by MTT assay. The class given is functional, cell-based. As to conditions: NCI-H1975, 72 h. Summed up: (§2)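 Cells kept in RPMI 1640 with 10% FBS at 37 °C, 5% CO₂, passaged every 2–3 days; grown to confluence, seeded at 5,000–7,000 cells/well depending on line, incubated 24 h. Compounds dissolved in 1% DMSO, diluted in medium to 1, 4, 16, 32 μM (6 replicates each), 72 h exposure. MTT 3–4 h, medium aspirated, DMSO added, 15 min, OD 540 nm; IC50 relative to untreated cells.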
(In general: Tetrazolium dyes change colour on reduction, which living cells bring about.)

Assay [1] relates to A549. The assay can be described thus: Antiproliferative activity against human A549/ATCC cells assessed as cell growth at 10 uM incubated for 48 hrs by sulforhodamine B assay relative to control. The settings on record: read-out: Activity. The class given is functional. An outline of the steps: as §1
The subject of assay [2] is NCI-H460. The assay can be described thus: Cytotoxicity against human NCI-H460 cells assessed as cell growth inhibition measured after 72 hrs by MTT assay. The class given is functional, cell-based. As to conditions: NCI-H460, 72 h. Summed up: as §2
For the next assay, the system named is EKVX. The assay can be described thus: Antiproliferative activity against human EKVX cells assessed as cell growth at 10 uM incubated for 48 hrs by sulforhodamine B assay relative to control. The class given is functional. The settings on record: read-out: Activity. An outline of the steps: as §1
Background: Sulforhodamine B stains cellular protein and so reports cell mass.

The test system of assay [3] is A549. As to the kind of experiment: Cytotoxicity against human A549 cells assessed as cell growth inhibition measured after 72 hrs by MTT assay. The class given is functional, cell-based. As to conditions: A549, 72 h. An outline of the steps:
as §2

The test system of the next assay is NCI-H23. As to the kind of experiment: Antiproliferative activity against human NCI-H23 cells assessed as cell growth at 10 uM incubated for 48 hrs by sulforhodamine B assay relative to control. The class given is functional. As to conditions: read-out: Activity. Summed up:
as §1

The next assay concerns NCI-H522. The assay can be described thus: Antiproliferative activity against human NCI-H522 cells assessed as cell growth at 10 uM incubated for 48 hrs by sulforhodamine B assay relative to control. The class given is functional. The settings on record: read-out: Activity. An outline of the steps: as §1
The test system of another assay is HOP-92. As to the kind of experiment: Antiproliferative activity against human HOP-92 cells assessed as cell growth at 10 uM incubated for 48 hrs by sulforhodamine B assay relative to control. As to conditions: read-out: Activity. The class given is functional. Summed up: as §1
For a further assay, the system named is NCI-H226. The assay can be described thus: Antiproliferative activity against human NCI-H226 cells assessed as cell growth at 10 uM incubated for 48 hrs by sulforhodamine B assay relative to control. The class given is functional. As to conditions: read-out: Activity. An outline of the steps:
as §1

A further assay relates to HCC827. The assay can be described thus: Cytotoxicity against human HCC827 cells assessed as cell growth inhibition measured after 72 hrs by MTT assay. The class given is functional, cell-based. The settings on record: HCC827, 72 h. Summed up: as §2
Assay [4] has as its system NCI-H460. The assay can be described thus: Antiproliferative activity against human NCI-H460 cells assessed as cell growth at 10 uM incubated for 48 hrs by sulforhodamine B assay relative to control. The class given is functional. The settings on record: read-out: Activity. Summed up: as §1
In a further assay the test system is NCI-H322M. As to the kind of experiment: Antiproliferative activity against human NCI-H322M cells assessed as cell growth at 10 uM incubated for 48 hrs by sulforhodamine B assay relative to control. The class given is functional. The settings on record: read-out: Activity. Summed up: as §1

Regarding `c1ccc2cc(Cn3cc[n+](CCCn4cc[n+](Cc5ccc6ccccc6c5)c4)c3)ccc2c1`, the growth at 10 µM turned out to be 67.2% in the assay on HOP-62; 62.3% with A549 [1]; 82.7% with EKVX; 77.8% with NCI-H23; 56.6% in the assay on NCI-H522; 67.5% in the assay with HOP-92. For the same compound, the growth at 10 µM with NCI-H226 was determined as 81.9%; with NCI-H460 [4], 75.3%; with NCI-H322M it was 84.4%. Besides, the IC50 (in general, the concentration that gives 50% inhibition) with NCI-H1975 is > 30 µM; with NCI-H460 [2], 20 µM; with A549 [3], 22 µM; in the assay with HCC827 it was > 30 µM.
As for `c1ccc2cc(Cn3cc[n+](Cn4cc[n+](Cc5ccc6ccccc6c5)c4)c3)ccc2c1`, the growth at 10 µM in the assay on HOP-62 was 84.2%; in the assay with A549 [1], 70.8%; in the assay on EKVX it was 89.4%; with NCI-H23 it was 88.3%; in the assay with NCI-H522, 51%; in the assay on HOP-92, 67%. In addition, the figures for the growth at 10 µM with NCI-H226 and in the assay on NCI-H322M were 92.6% and 87.6%, respectively. Also, the IC50 with NCI-H1975 was > 30 µM; in the assay on NCI-H460 [2], 16 µM; with A549 [3], > 30 µM; in the assay with HCC827 it was > 30 µM.
With `c1ccc2cc(Cn3cc[n+](CCCCCCCn4cc[n+](Cc5ccc6ccccc6c5)c4)c3)ccc2c1`, the growth at 10 µM turned out to be 32.6% with HOP-62; 26.7% in the assay with A549 [1]; 27.9% with EKVX; 14.4% with NCI-H23; 5.87% in the assay on NCI-H522; 59.5% in the assay with NCI-H226. The growth at 10 µM in the assay on NCI-H460 [4] came out at 14.6%; with NCI-H322M, 58.6%. In addition, the IC50 in the assay on NCI-H1975 was determined as 3 µM; in the assay on NCI-H460 [2], 3 µM; in the assay on A549 [3], 2 µM; in the assay on HCC827, 10 µM.
As to `c1ccc2cc(Cn3cc[n+](CCCCCn4cc[n+](Cc5ccc6ccccc6c5)c4)c3)ccc2c1`, the growth at 10 µM worked out at 57% with HOP-62; 41.7% in the assay on A549 [1]; 47.1% with EKVX; 45.3% in the assay with NCI-H23; 35.7% in the assay on NCI-H522; 66% with HOP-92. Besides, the growth at 10 µM was 72.6% in the assay with NCI-H226, 30.5% in the assay with NCI-H460 [4] and 86.2% with NCI-H322M. Besides, the IC50 is 12 µM with NCI-H1975, 2 µM with NCI-H460 [2], 4 µM with A549 [3] and > 30 µM in the assay on HCC827.
Take `c1ccc2cc(Cn3cc[n+](Cc4ccc5ccccc5c4)c3)ccc2c1`: the IC50 in the assay with NCI-H1975 is 6 µM; in the assay with NCI-H460 [2], 4 µM; in the assay with HCC827 it was 9 µM.
`c1ccc2cc(Cn3cc[n+](CCCCCCn4cc[n+](Cc5ccc6ccccc6c5)c4)c3)ccc2c1`: the growth at 10 µM in the assay on HOP-62 was determined as 55.8%; with A549 [1] it was 38.6%; in the assay with EKVX it was 37.3%; in the assay with NCI-H23 it was 30.5%; with NCI-H522 it was 33.1%; in the assay on HOP-92, 59.9%. Also, the growth at 10 µM in the assay on NCI-H226 was found to be 69.6%; with NCI-H460 [4] it was 24.6%; in the assay with NCI-H322M, 76.2%. The concentration for half-maximal inhibition (IC50) in the assay on NCI-H1975 was 6 µM; in the assay on NCI-H460 [2], 2 µM; in the assay with A549 [3] it was < 1 µM; in the assay with HCC827, 12 µM.
Consider `c1ccc2cc(Cn3cc[n+](CCn4cc[n+](Cc5ccc6ccccc6c5)c4)c3)ccc2c1`, for which the growth at 10 µM is 86% in the assay on HOP-62; 64.1% in the assay on A549 [1]; 91.4% in the assay with EKVX; 88.9% with NCI-H23; 79.2% in the assay with HOP-92; 82.7% in the assay with NCI-H226. Further, the growth at 10 µM in the assay on NCI-H322M came to 86.4%. The 50% inhibitory concentration (IC50) with NCI-H1975 was > 30 µM; with NCI-H460 [2], 14 µM; in the assay on A549 [3], > 30 µM; in the assay with HCC827 it was > 30 µM.
